Reference: ChEMBL document CHEMBL1145097 (J Med Chem, 2003)

Columns and labels:
Rattus norvegicus [1] = assay: (§1) Amount in vivo in rat plasma after intraperitoneal dose of 3 mg/Kg; format: ADME, organism-based; conditions: ip, read-out: Plasma level
Outline: (§2)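 Rats given 3 mg/kg ip; brain (hippocampus) and plasma drug levels measured 1 h after dosing. Mean ± SEM, n = rats per group.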

Rattus norvegicus [2] = assay: Amount in vivo in rat brain after intraperitoneal dose of 3 mg/Kg; format: ADME, organism-based; conditions: ip, read-out: Brain level; outline: as §2
[3] = LogD value was determined; format: physicochemical; conditions: octanol/water
Outline: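 log D determined by an HPLC method.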

[4] = target: Metabotropic glutamate receptor 1 (Homo sapiens, UniProt Q13255); assay: Tested for in vitro antagonistic activity against Metabotropic glutamate receptor 1; format: functional
Metabotropic glutamate receptor 1, sequence (Q13255 whole entry): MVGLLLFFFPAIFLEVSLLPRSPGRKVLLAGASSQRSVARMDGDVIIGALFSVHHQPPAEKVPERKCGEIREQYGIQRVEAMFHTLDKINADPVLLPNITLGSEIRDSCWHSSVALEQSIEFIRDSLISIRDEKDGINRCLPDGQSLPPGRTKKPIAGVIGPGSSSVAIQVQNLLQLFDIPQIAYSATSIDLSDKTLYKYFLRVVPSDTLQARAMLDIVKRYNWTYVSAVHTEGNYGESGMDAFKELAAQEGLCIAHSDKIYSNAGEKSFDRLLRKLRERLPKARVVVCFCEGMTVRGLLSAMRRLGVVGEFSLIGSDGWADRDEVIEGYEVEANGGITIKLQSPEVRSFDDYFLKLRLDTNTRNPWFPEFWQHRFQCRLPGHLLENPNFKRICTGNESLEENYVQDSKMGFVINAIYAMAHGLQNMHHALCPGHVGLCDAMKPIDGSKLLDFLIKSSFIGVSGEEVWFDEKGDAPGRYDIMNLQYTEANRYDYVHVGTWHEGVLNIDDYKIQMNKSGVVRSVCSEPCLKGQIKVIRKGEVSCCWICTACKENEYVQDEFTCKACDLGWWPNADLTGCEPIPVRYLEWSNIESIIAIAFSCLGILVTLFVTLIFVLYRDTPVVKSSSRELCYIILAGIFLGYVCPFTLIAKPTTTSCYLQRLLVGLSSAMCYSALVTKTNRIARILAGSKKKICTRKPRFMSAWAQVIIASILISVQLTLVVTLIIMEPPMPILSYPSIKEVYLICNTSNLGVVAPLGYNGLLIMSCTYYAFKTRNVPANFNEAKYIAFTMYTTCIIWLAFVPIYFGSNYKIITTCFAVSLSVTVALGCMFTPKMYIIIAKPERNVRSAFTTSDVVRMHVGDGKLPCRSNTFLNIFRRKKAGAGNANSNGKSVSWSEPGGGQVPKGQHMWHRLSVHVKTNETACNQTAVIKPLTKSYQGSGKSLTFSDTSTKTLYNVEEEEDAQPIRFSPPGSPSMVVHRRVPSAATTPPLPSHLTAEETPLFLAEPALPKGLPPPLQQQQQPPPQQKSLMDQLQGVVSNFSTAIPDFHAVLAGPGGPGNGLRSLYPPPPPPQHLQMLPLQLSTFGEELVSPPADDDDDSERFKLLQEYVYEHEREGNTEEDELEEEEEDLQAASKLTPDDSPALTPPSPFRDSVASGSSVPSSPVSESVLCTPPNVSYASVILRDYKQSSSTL
Outline: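 Ca2+ flux assay at mGlu1a, with compounds tested in both agonist and antagonist modes. Initial screen at 10 µM; concentration-response curves generated where inhibition was seen.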

[5] = target: T1, Amine oxidase [flavin-containing] A (Mus musculus, UniProt Q64133); assay: Tested for in vitro antagonistic activity against Monoamine oxidase A; format: functional
T1 sequence (Q64133 whole entry): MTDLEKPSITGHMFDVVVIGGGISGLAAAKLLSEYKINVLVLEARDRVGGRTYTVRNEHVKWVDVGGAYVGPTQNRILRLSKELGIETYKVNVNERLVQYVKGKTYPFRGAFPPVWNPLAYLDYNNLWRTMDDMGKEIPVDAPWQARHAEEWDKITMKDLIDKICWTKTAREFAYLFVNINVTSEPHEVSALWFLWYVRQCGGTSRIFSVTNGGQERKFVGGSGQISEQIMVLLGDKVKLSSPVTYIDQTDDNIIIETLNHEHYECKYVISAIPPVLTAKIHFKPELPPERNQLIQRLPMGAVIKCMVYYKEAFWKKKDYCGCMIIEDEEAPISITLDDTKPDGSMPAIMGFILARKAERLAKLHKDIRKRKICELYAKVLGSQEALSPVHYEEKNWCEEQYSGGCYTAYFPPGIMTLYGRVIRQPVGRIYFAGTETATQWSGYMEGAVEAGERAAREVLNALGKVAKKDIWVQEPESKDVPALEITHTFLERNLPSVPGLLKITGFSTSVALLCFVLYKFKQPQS
Outline: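 Displacement of [125I]RTI-55 binding at MAOA. IC50 given with range in parentheses. Initial screen at 10 µM, followed by concentration-response curves where inhibition was detected.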

[6] = target: T2, Glutamate receptor ionotropic, NMDA 2B (Homo sapiens, UniProt Q05586+Q13224); assay: Tested for in vitro antagonistic activity against recombinant human N-methyl-D-aspartate glutamate receptor 2B; format: functional
T2 sequence (Q13224 whole entry, one chain of several): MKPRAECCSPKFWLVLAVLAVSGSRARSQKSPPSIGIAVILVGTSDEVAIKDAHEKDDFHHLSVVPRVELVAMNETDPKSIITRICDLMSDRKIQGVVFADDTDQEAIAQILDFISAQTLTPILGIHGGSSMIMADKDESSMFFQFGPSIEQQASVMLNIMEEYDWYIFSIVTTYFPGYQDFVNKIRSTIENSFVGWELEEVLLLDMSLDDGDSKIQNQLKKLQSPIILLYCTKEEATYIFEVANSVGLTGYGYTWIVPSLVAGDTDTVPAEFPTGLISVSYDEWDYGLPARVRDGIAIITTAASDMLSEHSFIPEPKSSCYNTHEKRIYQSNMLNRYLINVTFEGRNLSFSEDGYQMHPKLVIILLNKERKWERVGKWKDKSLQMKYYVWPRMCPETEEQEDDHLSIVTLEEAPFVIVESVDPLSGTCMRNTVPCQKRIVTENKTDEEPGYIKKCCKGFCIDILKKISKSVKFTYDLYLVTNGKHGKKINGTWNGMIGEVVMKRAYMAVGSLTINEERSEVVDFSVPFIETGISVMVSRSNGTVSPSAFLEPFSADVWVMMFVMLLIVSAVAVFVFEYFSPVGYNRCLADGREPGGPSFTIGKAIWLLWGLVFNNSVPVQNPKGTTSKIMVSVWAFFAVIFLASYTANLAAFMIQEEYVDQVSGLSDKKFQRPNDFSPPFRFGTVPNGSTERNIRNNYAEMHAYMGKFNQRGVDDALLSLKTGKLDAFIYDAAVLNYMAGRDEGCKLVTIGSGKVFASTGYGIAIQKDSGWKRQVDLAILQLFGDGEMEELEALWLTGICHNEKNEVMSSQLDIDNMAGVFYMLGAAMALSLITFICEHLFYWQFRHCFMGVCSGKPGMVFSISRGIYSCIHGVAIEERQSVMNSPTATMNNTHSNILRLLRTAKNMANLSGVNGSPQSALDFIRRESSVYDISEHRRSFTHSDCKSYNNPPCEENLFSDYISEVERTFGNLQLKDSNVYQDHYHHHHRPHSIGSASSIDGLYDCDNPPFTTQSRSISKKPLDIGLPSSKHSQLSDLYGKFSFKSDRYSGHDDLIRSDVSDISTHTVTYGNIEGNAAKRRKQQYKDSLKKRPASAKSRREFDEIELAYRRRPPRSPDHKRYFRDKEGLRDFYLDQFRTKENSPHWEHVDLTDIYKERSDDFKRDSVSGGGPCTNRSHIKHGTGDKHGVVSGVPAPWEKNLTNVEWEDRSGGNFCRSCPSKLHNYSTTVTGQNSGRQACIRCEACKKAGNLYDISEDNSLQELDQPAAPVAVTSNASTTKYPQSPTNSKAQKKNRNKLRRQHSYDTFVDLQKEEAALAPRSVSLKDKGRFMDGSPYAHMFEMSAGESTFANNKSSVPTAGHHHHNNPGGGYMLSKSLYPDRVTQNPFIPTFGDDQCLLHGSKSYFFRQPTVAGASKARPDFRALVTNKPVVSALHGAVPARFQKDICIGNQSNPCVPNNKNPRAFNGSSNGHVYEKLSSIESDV
Outline: (§3)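 Cell line stably expressing recombinant human NR1A/2B NMDA receptors. Inhibition of NMDA/glycine-evoked rise in intracellular Ca2+. Six-point concentration-response curve with 8-22 cells per concentration.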

Rattus norvegicus [7] = assay: In vivo intraperitoneal effective dose to block fear conditioning in rats was determined by FPS (fear potentiated startle) model of anxiety; format: functional; conditions: ip
Outline: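 Fear-potentiated startle anxiety model in rats. Compound given ip and measurement taken 1 h after administration. 8 rats/group. ED50 reported as mean, with ED50 values from individual experiments (95% confidence interval).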

Rattus norvegicus [8] = assay: Amount in vivo in rat cerebrospinal fluid (CSF) after oral dose of 30 mg/Kg; conditions: read-out: CSF levels
[9] = target: Metabotropic glutamate receptor 5 (Rattus norvegicus, UniProt P31424); assay: Tested for displacement of [3H]3-methoxy-5-(pyridin-2-ylethynyl) pyridine from Metabotropic glutamate receptor 5 in rat cortical membrane; format: cell membranes
Metabotropic glutamate receptor 5 (Rattus norvegicus, UniProt P31424), sequence (P31424 whole entry): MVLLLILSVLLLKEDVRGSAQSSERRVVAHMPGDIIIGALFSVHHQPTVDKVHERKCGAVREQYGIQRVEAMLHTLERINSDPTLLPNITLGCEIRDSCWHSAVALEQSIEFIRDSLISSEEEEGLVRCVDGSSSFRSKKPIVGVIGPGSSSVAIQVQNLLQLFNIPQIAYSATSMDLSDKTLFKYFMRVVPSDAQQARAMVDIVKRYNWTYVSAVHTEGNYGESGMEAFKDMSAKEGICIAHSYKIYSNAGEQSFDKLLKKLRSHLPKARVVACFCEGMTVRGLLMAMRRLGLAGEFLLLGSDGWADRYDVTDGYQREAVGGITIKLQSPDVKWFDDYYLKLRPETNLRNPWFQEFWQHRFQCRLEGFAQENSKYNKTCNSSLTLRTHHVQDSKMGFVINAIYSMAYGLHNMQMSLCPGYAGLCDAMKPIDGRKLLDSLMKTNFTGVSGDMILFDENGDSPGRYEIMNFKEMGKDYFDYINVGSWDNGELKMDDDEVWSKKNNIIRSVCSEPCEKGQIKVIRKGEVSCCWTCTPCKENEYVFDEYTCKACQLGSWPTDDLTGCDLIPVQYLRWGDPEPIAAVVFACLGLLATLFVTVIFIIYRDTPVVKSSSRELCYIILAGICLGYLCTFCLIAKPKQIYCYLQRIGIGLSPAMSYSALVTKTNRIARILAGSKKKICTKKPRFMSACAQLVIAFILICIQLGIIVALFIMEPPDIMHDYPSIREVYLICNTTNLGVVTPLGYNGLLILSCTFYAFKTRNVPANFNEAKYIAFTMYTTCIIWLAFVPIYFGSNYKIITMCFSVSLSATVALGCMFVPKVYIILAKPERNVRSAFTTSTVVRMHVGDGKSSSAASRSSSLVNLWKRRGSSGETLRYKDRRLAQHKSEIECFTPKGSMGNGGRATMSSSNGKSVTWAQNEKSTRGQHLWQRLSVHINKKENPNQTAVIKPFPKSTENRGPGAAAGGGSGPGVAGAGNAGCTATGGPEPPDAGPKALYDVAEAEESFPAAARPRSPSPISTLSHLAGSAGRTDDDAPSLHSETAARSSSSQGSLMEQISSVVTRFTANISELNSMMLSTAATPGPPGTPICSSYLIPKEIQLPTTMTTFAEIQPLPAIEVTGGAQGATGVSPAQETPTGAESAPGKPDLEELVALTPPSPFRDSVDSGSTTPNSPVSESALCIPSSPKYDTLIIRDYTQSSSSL
Outline: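 Rat cortical membranes; displacement of [3H]-3-methoxy-5-(pyridin-2-ylethynyl)pyridine bound to native mGlu5. Geometric mean with standard deviation and number of replicates.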

[10] = target: Metabotropic glutamate receptor 5 (Homo sapiens, UniProt P41594); assay: Tested in vitro against human recombinant Metabotropic glutamate receptor 5 stably expressed in LtK cells by [Ca2+] flux assay using glutamate as agonist
Metabotropic glutamate receptor 5 (Homo sapiens, UniProt P41594), sequence (P41594 whole entry): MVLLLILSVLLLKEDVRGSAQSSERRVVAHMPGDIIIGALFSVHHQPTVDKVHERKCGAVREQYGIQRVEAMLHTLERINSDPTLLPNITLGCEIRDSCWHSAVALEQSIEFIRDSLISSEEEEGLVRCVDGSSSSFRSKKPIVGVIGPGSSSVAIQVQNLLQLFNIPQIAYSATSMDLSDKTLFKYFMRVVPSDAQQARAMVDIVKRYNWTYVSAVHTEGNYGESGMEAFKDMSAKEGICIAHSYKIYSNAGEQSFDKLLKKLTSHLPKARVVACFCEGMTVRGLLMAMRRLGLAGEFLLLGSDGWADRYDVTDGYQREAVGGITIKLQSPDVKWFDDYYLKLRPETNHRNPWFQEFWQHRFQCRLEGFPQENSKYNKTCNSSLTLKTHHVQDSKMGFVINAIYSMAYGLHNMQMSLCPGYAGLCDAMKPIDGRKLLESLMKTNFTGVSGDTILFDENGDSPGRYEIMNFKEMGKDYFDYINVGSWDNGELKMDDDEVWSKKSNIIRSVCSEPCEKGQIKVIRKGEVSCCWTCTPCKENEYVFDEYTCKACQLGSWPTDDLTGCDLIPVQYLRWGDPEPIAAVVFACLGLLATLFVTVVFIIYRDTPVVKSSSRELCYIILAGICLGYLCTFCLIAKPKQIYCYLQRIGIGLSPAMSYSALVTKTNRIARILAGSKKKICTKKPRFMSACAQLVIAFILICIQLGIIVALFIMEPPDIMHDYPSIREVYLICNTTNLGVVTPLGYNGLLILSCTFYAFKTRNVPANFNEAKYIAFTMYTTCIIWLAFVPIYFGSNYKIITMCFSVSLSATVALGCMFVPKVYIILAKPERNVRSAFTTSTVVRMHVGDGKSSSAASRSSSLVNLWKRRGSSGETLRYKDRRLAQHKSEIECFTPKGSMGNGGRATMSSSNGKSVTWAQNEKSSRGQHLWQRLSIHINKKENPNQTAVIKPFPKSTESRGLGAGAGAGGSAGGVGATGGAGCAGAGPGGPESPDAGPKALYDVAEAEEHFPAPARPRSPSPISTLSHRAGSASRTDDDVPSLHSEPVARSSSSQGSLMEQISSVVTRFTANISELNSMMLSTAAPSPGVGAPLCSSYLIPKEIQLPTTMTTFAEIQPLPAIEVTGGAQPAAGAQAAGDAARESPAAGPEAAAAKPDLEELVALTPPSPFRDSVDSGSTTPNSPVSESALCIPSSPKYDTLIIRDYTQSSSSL

[11] = as §1; format: ADME, organism-based; conditions: ip, read-out: Plasma level; outline: as §2
[12] = target: T1, Amine oxidase [flavin-containing] A; assay: Tested for in vitro antagonistic activity against Monoamine oxidase; format: functional
Outline: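 Radioligand displacement of [125I]RTI-55 ([125I]methyl (1R,2S,3S,5S)-3-(4-iodophenyl)-8-methyl-8-azabicyclo[3.2.1]octane-2-carboxylate) from MAO-A. Compounds were first screened at 10 µM.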

[13] = target: T2, Glutamate receptor ionotropic, NMDA 2B; assay: Tested for in vitro antagonistic activity against human N-methyl-D-aspartate glutamate receptor 2B; format: functional; outline: as §3

Row | Structure (SMILES) | logD [3] | Ki [9] [nM] | IC50 [10] [nM] | also measured
1 | Cc1nc(C#Cc2cccnc2)cs1 | 2.1 |  |  | concentration (Rattus norvegicus [1]): 1200 nM; concentration (Rattus norvegicus [2]): 1400 nM; IC50 [4]: > 100 µM; IC50 [5]: 30 µM; IC50 [6]: > 300 µM; ED50 (Rattus norvegicus [7]): 1 mg/kg; concentration (Rattus norvegicus [8]): 1000 nM
2 | Cc1cccc(C#Cc2ccccc2)n1 | 3.5 |  |  | concentration [11]: 390 nM; concentration (Rattus norvegicus [2]): 830 nM; IC50 [4]: > 100 µM; IC50 [12]: 8 µM; IC50 [13]: 18 µM; ED50 (Rattus norvegicus [7]): 5 mg/kg; concentration (Rattus norvegicus [8]): 210 nM
3 | Cc1nc(C#Cc2ccccn2)cs1 | 1.9 | 48 | 53 | 
4 | C(#Cc1nccs1)c1ccccc1 | 3.2 | 153 | 81 | 
5 | Cc1nc(C#Cc2ccccc2)cs1 | 3.3 | 6 | 6 | 

More lines, in order of falling Ki [9], values ahead:

Row | logD [3] | Ki [9] [nM] | IC50 [10] [nM] | Structure (SMILES) | also measured
6 | 2.1 | 214 | 122 | Cc1nc(C#Cc2ccncc2)cs1 | 
7 | 2.6 | 142 | 97 | C(#Cc1cscn1)c1ccccc1 | 
8 | 2.6 | 32 | 13 | Cc1csc(C#Cc2ccccc2)n1 | 
